The results in this text go back to ChEMBL document CHEMBL1641482, “Synthetic analogs of daidzein, having more potent osteoblast stimulating effect” (2011).

Experiment [1] relates to Rattus norvegicus. As to the kind of experiment: Antiestrogenic activity in ovariectomized Sprague-Dawley rat assessed as inhibition of 17beta estradiol-induced increase in uterine weight at 10 mg/kg, po qd for 3 days. It counts as functional.
For experiment [2], the system named is Osteoblast. As to the kind of experiment: Ratio of compound to daidzein for induction of osteogenesis in Sprague-Dawley rat calvarial osteoblasts. The format is functional.
The test system of experiment [3] is Rattus norvegicus. As to the kind of experiment: Estrogenic activity in ovariectomized Sprague-Dawley rat assessed as effect on uterine weight at 10 mg/kg, po qd for 3 days (reference value: 35.0 +/- 0.6). It counts as functional.
In experiment [4] the test system is Osteoblast. As to the kind of experiment: Induction of osteogenesis in Sprague-Dawley rat calvarial osteoblasts assessed as increase in osteoblast differentiation-associated ALP level at 1 uM after 48 hrs. It counts as functional, cell-based.
In experiment [5] the test system is Osteoblast. As to the kind of experiment: Induction of osteogenesis in Sprague-Dawley rat calvarial osteoblasts assessed as increase in osteoblast differentiation-associated ALP level at 1 pM to 10 nM after 48 hrs. The format is functional, cell-based. In short, it runs like this:
(§1)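 Primary rat calvarial osteoblasts were seeded at 2 × 10³ cells per well and exposed to compounds from 1.0 pM to 10.0 nM for 48 h. Daidzein served as the positive control. ALP activity was read spectrophotometrically at 405 nm. Data are mean SD, n = 6, compared with vehicle-treated cells.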

Experiment [6] concerns Osteoblast. As to the kind of experiment: Induction of osteogenesis in Sprague-Dawley rat calvarial osteoblasts assessed as increase in osteoblast differentiation-associated ALP level at 1 pM after 48 hrs. The format is functional, cell-based. In short, it runs like this: as §1
Experiment [7] has as its system Osteoblast. As to the kind of experiment: Induction of mineralization in Sprague-Dawley rat calvarial osteoblasts assessed as increase of mineralized nodules formation at 10 nM after 7 days by alizarin red staining. The format is functional, cell-based. In a few lines: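 Primary rat calvarial osteoblasts were seeded at 2 × 10³ cells per well and exposed to 10.0 nM compound for seven days. Cells were fixed and stained with alizarin red-S, and the dye was extracted and measured colorimetrically by OD. Data are mean SD, n = 4, versus vehicle.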

The subject of experiment [8] is Rattus norvegicus. As to the kind of experiment: Estrogenic activity in ovariectomized Sprague-Dawley rat assessed as effect on uterine weight at 3 mg/kg, po qd for 3 days (reference value: 35.0 +/- 0.6). The format is functional.
Experiment [9] concerns Rattus norvegicus. As to the kind of experiment: Antiestrogenic activity in ovariectomized Sprague-Dawley rat assessed as inhibition of 17beta estradiol-induced increase in uterine weight at 3 mg/kg, po qd for 3 days. It counts as functional.
For another experiment, the system named is Bone marrow cell. As to the kind of experiment: Induction of mineralization in rat bone marrow cell assessed as increase of mineralized nodules formation at 10 nM after 18 days by alizarin red staining.
In experiment [10] the test system is Rattus norvegicus. As to the kind of experiment: Estrogenic activity in ovariectomized Sprague-Dawley rat assessed as effect on uterine weight at 0.01 mg/kg, po qd for 3 days (reference value: 35.0 +/- 0.6). The format is functional.
Experiment [11] relates to Osteoblast. As to the kind of experiment: Induction of osteocalcin mRNA expression in Sprague-Dawley rat calvarial osteoblasts at 10 nM after 24 hrs by RT-PCR analysis relative to control. The format is functional. In a few lines: (§2)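 Osteoblasts were cultured with or without 10 nM compound for 24 h. Osteocalcin and BMP-2 transcripts were quantified by real-time RT-PCR (qPCR) against vehicle control. Data are mean SEM, n = 4.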

The subject of experiment [12] is Osteoblast. As to the kind of experiment: Induction of BMP-2 mRNA expression in Sprague-Dawley rat calvarial osteoblasts at 10 nM after 24 hrs by RT-PCR analysis relative to control. The format is functional. In short, it runs like this:
as §2

The source made the active and inactive calls. The calls are words filed in the database; no cut-off is given here.

As for `COc1ccc(-c2coc3cc(OCCN4CCCC4)ccc3c2=O)cc1`, the Activity with Rattus norvegicus [1] turned out to be 59.3 mg; in the experiment with Rattus norvegicus [3], 31.3 mg. In the experiment with Osteoblast [2], the Ratio worked out at 100. Moreover, the outcome in the experiment with Osteoblast [4], in the experiment on Osteoblast [5] and in the experiment with Osteoblast [7] was Active. The outcome with Osteoblast [6] was inactive.

For `O=C(c1ccc(OCCN2CCCCC2)cc1)c1c(-c2ccc(O)cc2)sc2cc(O)ccc12` [RALOXIFENE], the Activity is 42.3 mg with Rattus norvegicus [8] and 67 mg with Rattus norvegicus [9].

For the molecule `COc1ccc2c(=O)c(-c3ccc(OCC(C)C)cc3)coc2c1`, in the experiment with Osteoblast [2], the Ratio is reported as 100. The outcome in the experiment on Osteoblast [4] and in the experiment with Osteoblast [5] was Active. In addition, the result in the experiment with Osteoblast [6] was inactive.

For the molecule `CCN(CC)CCOc1ccc(-c2coc3cc(OCCN(CC)CC)ccc3c2=O)cc1`, the Activity in the experiment on Rattus norvegicus [1] stood at 57.3 mg; in the experiment with Rattus norvegicus [3] it was 31.3 mg. Moreover, the Ratio with Osteoblast [2] was 100. Moreover, the result with Bone marrow cell, in the experiment with Osteoblast [4], in the experiment on Osteoblast [5] and with Osteoblast [7] was Active. Besides, in the experiment on Osteoblast [6], the result was inactive.

In the case of `C#C[C@]1(O)CC[C@H]2[C@@H]3CCc4cc(O)ccc4[C@H]3CC[C@@]21C` [ETHINYL ESTRADIOL], in the experiment on Rattus norvegicus [10], the Activity stood at 82.3 mg.

For `COc1ccc2c(=O)c(-c3ccc(OCCBr)cc3)coc2c1`, the Ratio in the experiment with Osteoblast [2] worked out at 100. Further, the result in the experiment on Osteoblast [4] and with Osteoblast [5] was Active. In the experiment with Osteoblast [6], the outcome was inactive.

On to `CCN(CC)CCOc1ccc2c(=O)c(-c3ccc(OC)cc3)coc2c1`, for which the results for the Activity with Rattus norvegicus [1] and in the experiment on Rattus norvegicus [3] were 63 mg and 28 mg, respectively. Further, in the experiment with Osteoblast [2], the Ratio is recorded as 100. The outcome in the experiment with Bone marrow cell, in the experiment on Osteoblast [4], in the experiment on Osteoblast [5] and in the experiment on Osteoblast [7] was Active. Besides, the “fold change (FC)” value in the experiment on Osteoblast [11] came out at 10; in the experiment on Osteoblast [12] it was 6. In addition, the outcome in the experiment with Osteoblast [6] was inactive.
